Source: PubChem
DNMT1 block: DNMT1 (human) enzyme inhibition; inhibition (reported as % activation of signal), % at 10 µM; P26358; AID 588458; DNMT1 molecular beacon, Hinp1I cleavage, fluorescence; actives 0.83% (n = 360,000); in the data active means inhibition above about 50%
SUMO1 PPI mod: modulators of human SUMO1-mediated protein-protein interactions; P63165; SUMO1 binding to a labelled peptide, TR-FRET, 1 h; inhibition, % at 20 µM; actives 0.33% (n = 360,000); AID 602429; in the data active means inhibition above about 37%
Target sequence (P63165 whole entry, looked up): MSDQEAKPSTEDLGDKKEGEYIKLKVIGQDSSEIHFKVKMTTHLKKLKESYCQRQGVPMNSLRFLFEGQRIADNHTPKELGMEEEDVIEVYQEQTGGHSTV
STEP inh: STEP (human) phosphatase inhibition; P54829; recombinant STEP, OMFP fluorogenic substrate, fluorescence; inhibition, % at 20 µM; actives 0.25% (n = 360,000); AID 588621;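 active means inhibition at 20 µM, scaled per plate between control wells, above about 37%, limit read from the data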;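 further: 0% = DMSO with enzyme and substrate and 100% = substrate only without enzyme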
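System: isolated STEP enzyme; schedule: 20 min enzyme reaction at room temperature, protected from light; medium: Bis-Tris buffer pH 6.0, 2.5 mM DTT, 0.005% Tween 20; signal: fluorescence, 480/540 nm; dosing: single compound dose of 20 µM, 1% DMSO final; also added: OMFP substrate, 25 µM final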
Scp-1 inhibitor: blocks human Scp-1 phosphatase activity; Recombinant Scp1, phosphopeptide, malachite green phosphate absorbance; inhibition, % at 20 µM; actives 0.88% (n = 340,000);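 active means inhibition above about 50% at 20 µM, limit read from the data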;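 further: plate controls were DMSO wells with enzyme for no effect and wells lacking enzyme for full effect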
Target sequence (Q9GZU7 76-261 limits assumed): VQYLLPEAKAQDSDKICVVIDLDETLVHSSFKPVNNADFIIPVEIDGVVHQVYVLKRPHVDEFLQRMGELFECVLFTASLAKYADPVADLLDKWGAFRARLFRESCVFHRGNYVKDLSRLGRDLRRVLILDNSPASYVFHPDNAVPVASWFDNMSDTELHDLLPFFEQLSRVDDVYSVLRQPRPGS
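System: truncated SCP-1 phosphatase (76-261aa); medium: Tris acetate buffer pH 5.5 with MgCl2 and Tween-20; incubation: 45 min room-temperature reaction, 5 min colour, 30 min stabiliser; compound: single 20 µM dose, 1% DMSO; reagent: Phosphorylated 17-residue peptide substrate; read-out: % inhibition at 20 µM; technique: colorimetric free-phosphate detection, absorbance 630 nm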
NadD inh: inhibitors of Staphylococcus aureus NadD | inhibition, % at 20 µM | AID 602399 | purified NadD enzyme, colorimetric absorbance read-out | actives 0.78% (n = 360,000); in the data active means inhibition above about 26%
LMPTP inh: blocks human LMPTP phosphatase | P24666 | recombinant LMPTP-A, OMFP fluorogenic substrate, fluorescence intensity | inhibition, % at 20 µM | actives 0.22% (n = 360,000) | AID 651560;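 active means compounds that cut the enzyme signal by at least half of the control window in the single-dose screen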;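 further: plate controls were DMSO wells with enzyme plus substrate for no effect and substrate without enzyme for full effect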
Target sequence (P24666 whole entry, looked up): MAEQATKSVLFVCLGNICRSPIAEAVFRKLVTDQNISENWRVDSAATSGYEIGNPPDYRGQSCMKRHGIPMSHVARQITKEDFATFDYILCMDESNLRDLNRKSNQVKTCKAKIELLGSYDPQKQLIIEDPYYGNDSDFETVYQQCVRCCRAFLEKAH
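Test system – LMPTP-A phosphatase enzyme · Quantity – 0.625 nM LMPTP-A final · Reagent – OMFP substrate, 400 µM final · Dosing – one test concentration per compound, 20 µM, with 3% DMSO overall · Timing – 50 min enzyme reaction at room temperature, protected from light · Detection – fluorescence intensity · Controls – substrate-only low control, DMSO enzyme-plus-substrate high control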
Active calls of the source: *; · = no result shown. Shown are actives, neighbours in structure and some others; about 2.4% of the full set was active somewhere.

SMILES | DNMT1 block | SUMO1 PPI mod | STEP inh | Scp-1 inhibitor | NadD inh | LMPTP inh
CC(C)C(C(=O)OCC(=O)c1ccccc1)N1C(=O)C2C3C=CC(C3)C2C1=O (stereo not given) | 0.1 | -0.3 | -1.2 | -6.6 | 0.5 | -1.7
C=C(C)Cn1c(SCC(=O)N/N=C/c2c(O)ccc3ccccc23)nc2ccccc2c1=O | -12.5 | -0.7 | 2.4 | 18.6 | 34.8* | 3.6
COCCNC(=O)c1cc(-c2ccc(-c3ccccc3)cc2)nc2ccccc12 | -8.0 | -7.9 | 2.8 | 0.4 | 0.9 | 2.9
Nc1c(/C=C2/C=CC(=O)C(O)=C2)c(=O)nc2sc(CC(=O)N3CCCCC3)nn12 | 81.3* | 45.2* | 13.3 | 72.5* | 14.9 | 65.0*
COCCN(C(=O)COC(=O)CCS(=O)(=O)c1ccccc1)c1c(N)n(Cc2ccccc2)c(=O)[nH]c1=O | 4.5 | 4.6 | 0.7 | 1.3 | 0.2 | -0.4
O=C1NC[C@@H](CCCCN2C[C@H](Cc3ccc(O)cc3)N(CCc3ccc(O)cc3)C(=O)C2=O)N(CCc2ccc(O)cc2)C1=O | · | 43.8* | · | · | 8.7 | 33.5
O=C(NC1CCCCC1)C(c1ccc(F)cc1)N(Cc1ccccc1)C(=O)CN1C(=O)c2ccccc2S1(=O)=O (stereo not given) | 35.1 | -1.0 | -0.8 | 6.6 | 16.5 | 2.1
Cc1cc(C(C)(C)C)cc(C)c1Cn1c2[n+](c3ccc(C(F)(F)F)cc31)CCCCC2 | 16.1 | -18.8 | -0.1 | 66.1* | 19.7 | -0.5
CN(C)CCCN1C(=O)c2cccc3c([N+](=O)[O-])ccc(c23)C1=O | 68.6* | -26.7 | -2.8 | -2.3 | -0.6 | 0.9
COc1cc(NC(C)=O)ccc1-c1cc2ccccc2oc1=O | -10.2 | -15.6 | -0.9 | -6.2 | 0.4 | 0.4
CC(C)=C[C@H]1C[C@H](C)[C@H]2CC[C@H](C)c3c(O[C@@H]4O[C@@H](C)[C@@H](O)[C@@H](O)[C@@H]4O)c(O)c(C)c1c32 | -9.3 | -0.5 | -4.7 | · | 1.3 | 1.0
Cc1ccc(SCC(=O)OCc2csc(CC(=O)Nc3ccccc3C)n2)cc1C | -8.7 | 2.5 | 1.9 | -7.2 | -4.4 | 2.5
Cc1nc(N)nc(N)c1-c1ccc(Cl)c(Cl)c1 | 7.5 | -2.6 | 1.7 | -4.7 | -3.7 | 56.7*
COc1ccc(-c2cc(=O)c3c(C)cc(O)cc3o2)cc1 | 8.2 | 45.1* | 2.7 | 46.8 | 4.5 | 18.1
COc1ccccc1/C=C/C(=O)OCC(=O)NC1CCCCCCC1 | -6.9 | -6.1 | 0.5 | -9.0 | -7.4 | 0.9
COc1cc(/C=C2/SC(=S)N(CC(=O)Nc3nc4ccccc4s3)C2=O)cc(OC)c1OC | -6.0 | -1.4 | -6.5 | -3.0 | 35.0* | 0.9
CCCCN(C(=O)CSCc1ccc(C)cc1)c1c(N)n(CCC)c(=O)[nH]c1=O | -1.8 | 3.3 | -0.4 | -10.7 | 2.4 | -0.3
c1nc(SSc2ncnc3nc[nH]c23)c2[nH]cnc2n1 | 1.3 | 1.0 | -1.6 | 26.9 | 2.4 | 47.4*
N#C/C(=C\c1ccc([N+](=O)[O-])o1)C(=O)Nc1ccc(F)cc1 | 32.5 | 9.1 | 0.8 | 56.5* | 13.3 | 5.8
Cc1cc2[nH]c3c(c[n+](C)c4ccccc34)c2cc1C | 28.3 | -4.5 | 5.4 | 35.6 | 13.3 | 73.2*
Cc1cccc(Cc2cnc(NC(=O)CN3C(=O)/C(=C/c4ccccc4)SC3=S)s2)c1 | -10.2 | -9.4 | 0.2 | 3.2 | 31.0* | 0.1
COc1cc(C2C(C#N)=C(N)Oc3cc(C)oc(=O)c32)cc2c1OCO2 (stereo not given) | 18.6 | 46.4* | -1.3 | 3.4 | 9.3 | 1.4
O=C(N/N=C/c1ccccc1O)c1cccc(C(F)(F)F)c1 | 3.0 | 3.6 | 4.9 | 52.8* | -3.3 | 19.7
Cc1ccnc(NC(=O)CCNC(=O)c2ccc(Br)cc2)c1 | 4.1 | 2.8 | -1.9 | · | 7.3 | -1.3
CC1(C(=O)NS(=O)(=O)C2CC2)CCCN(C(=O)c2ccccc2)C1 (stereo not given) | -1.1 | -1.6 | 1.0 | · | -1.7 | -1.6
SMILES | DNMT1 block | SUMO1 PPI mod | STEP inh | Scp-1 inhibitor | NadD inh | LMPTP inh
Nc1cccc2[nH]c(C(F)(F)F)nc12 | -12.1 | 67.7* | 3.1 | -4.2 | 22.2 | -4.0
Cc1ccccc1C(=O)NNC1CC(=O)N(c2ccc3c(c2)OCCO3)C1=O (stereo not given) | -2.3 | -0.3 | 2.4 | -6.5 | -0.9 | -1.5
CC(=O)c1ccc(NC(=O)CSc2nc3nn(-c4ccccc4)c(=O)c-3c3n2CCCCC3)cc1 | -3.9 | -1.5 | -1.4 | -4.6 | 13.9 | 3.3
O=C(O)CCC(=O)Nc1cc(C(F)(F)F)cc(C(F)(F)F)c1 | 2.1 | 44.3* | 0.6 | -5.0 | 5.8 | 1.3
O=C(CSc1nnc(Nc2ccccc2F)s1)NC1CCS(=O)(=O)C1 (stereo not given) | 5.2 | 1.6 | -4.9 | -0.1 | -3.1 | -0.2
Cc1cccc(NC(=O)c2c(-c3ccccc3)noc2C)n1 | -1.0 | 4.4 | -3.5 | -2.9 | -1.1 | -0.6
COc1cc(/C=N\Nc2ccc([N+](=O)[O-])cc2)ccc1OCC(=O)Nc1ccc(C)c(C)c1 | 30.2 | -3.7 | -3.2 | -0.4 | 16.7 | 4.5
C#CCOCCOCCOCCNc1nc(N2CCN(C(=O)CCCCCCCCCCNC(=O)[C@H]([C@@H](C)CC)n3cc(CCCCCN)nn3)CC2)nc(N2CCN(C(=O)CCCCCCCCCCNC(=O)[C@@H]([C@H](C)O)n3cc(C)nn3)CC2)n1 | -101.9 | -52.5 | 2.5 | 26.6 | 32.6* | 2.3
O=C1C(C2=C(O)c3ccccc3C2=O)=Nc2ccccc21 | 41.1 | -5.6 | 27.1 | 51.7* | 14.4 | 0.7
Cc1ccccc1NC(=O)CCc1nnc2ccc(N3CCC4(CC3)OCCO4)nn12 | -1.9 | -4.6 | -2.0 | -5.7 | 0.0 | -1.1
CCOC(=O)c1cc2c(=Cc3ccc(N(C)C)cc3)c3ccccc3n2[n+]1C | 9.6 | -35.9 | 10.5 | 17.0 | 0.2 | 29.0
CC(C)(C)NC(=O)NC(=O)CSc1nnc(COc2ccccc2Cl)o1 | -3.3 | -2.7 | 1.9 | -0.3 | -1.4 | -2.0
Cc1ccc(-c2ccc(C(=O)NCc3ccc(Cl)cc3)o2)c2ccccc12 | 1.5 | 3.1 | 1.2 | 9.3 | 27.2* | 1.6
c1ccc(-c2nnc(C3CC(c4ccncc4)=NO3)o2)cc1 (stereo not given) | -0.8 | 4.9 | -1.5 | -4.4 | -1.4 | -0.9
Cc1nc(N)nc(N)c1CCCc1ccc(Cl)c(Cl)c1 | 3.0 | -2.8 | 0.0 | -7.2 | -4.4 | 64.1*
CCOc1ccccc1-n1c(SCC(=O)N2CCCc3ccccc32)nnc1-c1cccnc1 | 2.6 | 4.1 | 16.9 | -6.5 | -2.9 | -0.3
Cc1cc(-c2ccccc2)nc(Nc2nc3c(C)cccc3c(=O)[nH]2)n1 | 47.7 | 52.6* | -0.2 | -8.4 | 0.5 | 7.2
CCOc1ccccc1NC(=O)Cn1nnc(C(=O)NCc2ccc3c(c2)OCO3)c1N | -1.1 | 7.1 | -2.1 | -6.8 | 3.7 | 0.1
O=[N+]([O-])c1ccc(O)c(/C=N/Nc2ccccn2)c1 | 0.9 | -27.2 | 3.7 | -2.7 | 1.6 | 0.3
O=C(Cc1cccs1)Nc1ccc(-c2nnn(CC(=O)N3CCOCC3)n2)cc1 | · | · | · | 78.9* | · | ·
